For 148 variants, yeast fitness results are on record in the RNAGym collection of RNA variant scans (doi:10.1126/science.aae0568).

First the molecules themselves.
B1: tRNA (parent)
chain: GUUCCGUUGGCGUAAUGGUAACGCGUCUCCCUCCUAAGGAGAAGACUGCGGGUUCGAGUCCCGUACGGAACG

Fewer inactive variants are shown than the library holds.

The variants in this data set derive from B1. The data set is described as follows: yeast fitness relative to wild type (ratio to wild type); higher = fitter; tRNA-Arg(CCU), competitive growth, 37 C, YPD. An outline of the steps: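 Changes in genotype frequencies gave Darwinian fitness relative to wild type. Frequencies were read by 100-nucleotide paired-end sequencing of gene amplicons before and after pooled Saccharomyces cerevisiae strains, carrying tRNA-Arg(CCU) gene variants at the native locus, were competed in YPD at 37°C for 24 hours in six replicates. A genotype was kept only with ≥ 100 starting reads, and estimates < 0.5 were set to 0.5.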
G12C A20C C31G: the yeast fitness was 0.596.

Turning to G48C A57G, the yeast fitness was 0.705.

As for C24U G63A, the yeast fitness was found to be 0.869.

For the variant G39A C46A C60G C61U, the yeast fitness was found to be 0.512.

Turning to U3A G67A, the yeast fitness came to 0.684.

On to C29G A57G, for which the yeast fitness was determined as 0.715.

With U2C G51U U54A A70U, the yeast fitness is ≤ 0.5.

Turning to G17A A42G, the yeast fitness amounted to 0.732.

In the case of G9C A15C U16C C34G C66A A69C, the yeast fitness is ≤ 0.5.

U7G G41C A69C: the yeast fitness was ≤ 0.5.

For A20G C22G C30U U54C, the yeast fitness was ≤ 0.5.

On to A15C A40U, for which the yeast fitness came to 0.833.

In the case of G9C C24A A45G C46G, the yeast fitness turned out to be 0.597.

Take U32C A45U C66A: the yeast fitness is ≤ 0.5.

For U7G A20G C27U C49G G52C A70G, the yeast fitness is ≤ 0.5.

Turning to A15G U26A C66A, the yeast fitness was ≤ 0.5.

In the case of U7G C62U, the yeast fitness is 0.893.

U13A A21U A42U G44C: the yeast fitness was 0.652.

Turning to G12A C24G U47A C49G A69C, the yeast fitness is ≤ 0.5.

G9A G10A C24A G44A: the yeast fitness was ≤ 0.5.

On to C34A A65G, for which the yeast fitness was 0.69.

C5G G9A A14C A37G C62G: the yeast fitness is ≤ 0.5.

On to U8A A43G, for which the yeast fitness came out at 0.742.

Turning to U8C C22G C30G, the yeast fitness was ≤ 0.5.

As for A14G C31U U35C A40G A65U, the yeast fitness is ≤ 0.5.

For the variant G50A G63A, the yeast fitness came out at 0.943.

Turning to U2A G12A G17A A20G A21C C29A A69U, the yeast fitness is ≤ 0.5.

Take C5G G17A U26C: the yeast fitness was ≤ 0.5.

Turning to C5U C27G C46U, the yeast fitness was found to be 0.753.

Take G9C U59A: the yeast fitness was found to be 0.737.

Take A43C G48A G58C: the yeast fitness worked out at 0.689.

Regarding A42G U64A, the yeast fitness was determined as 0.724.

C5A C11G A40G G67C A69U: the yeast fitness is ≤ 0.5.

A15C G23C C60U A69G: the yeast fitness is ≤ 0.5.

Turning to A42C G58A, the yeast fitness was found to be 0.951.

Turning to C4G U32C A70U, the yeast fitness amounted to 0.742.

In the case of A37C C46G A70C, the yeast fitness stood at 0.632.

As to C4U U19C A36G G39A G67A, the yeast fitness is ≤ 0.5.

C11A C27A C55U: the yeast fitness was ≤ 0.5.

Regarding G6C A36C A40G G48A A65U C66U A69U, the yeast fitness was ≤ 0.5.

As to C5G C11U A42G C49U, the yeast fitness was determined as 0.548.

For C5A A15G C24U C29U C30G U35G, the yeast fitness is ≤ 0.5.

As to C11U A45C, the yeast fitness came to 0.836.

As to C5U U16C A40G A43G G63C A69G, the yeast fitness is ≤ 0.5.

As for A40U A45G, the yeast fitness was found to be 0.816.

In the case of C4U C27A G51C, the yeast fitness amounted to 0.562.

Consider U2C C11A C31U C33U A42C C61U, for which the yeast fitness was ≤ 0.5.

On to G10A U32A G48A, for which the yeast fitness is ≤ 0.5.

Consider U2C A14G G18A A70C, for which the yeast fitness is ≤ 0.5.

For C5U U32C C49U, the yeast fitness amounted to 0.842.

In the case of U3C C34A G44C C46U G51A, the yeast fitness is ≤ 0.5.

Take C11G A20C C49A U54G: the yeast fitness is ≤ 0.5.

Regarding C34U A69C, the yeast fitness worked out at 0.774.

U2A U28C G41C C66A: the yeast fitness was ≤ 0.5.

Take G63A A70U: the yeast fitness is 0.816.

Regarding C11A U53C, the yeast fitness was 0.556.

Take G6A A69U: the yeast fitness came to 0.916.

In the case of C5A U59A A69G, the yeast fitness was ≤ 0.5.

Regarding G44C C46U C62G, the yeast fitness stood at 0.787.

As to U2C U53C C61G, the yeast fitness is ≤ 0.5.

With G10A A14G U26C A36U G52A, the yeast fitness is ≤ 0.5.

As to C46G C62A, the yeast fitness was 0.873.

Turning to U26A G56A, the yeast fitness turned out to be 1.02.

Take A42U A45U A69U: the yeast fitness stood at 0.707.

As for U8C C30U U47A G67C, the yeast fitness is ≤ 0.5.

For C33G C34G C46U, the yeast fitness worked out at 0.547.

As for C4A A65U, the yeast fitness was found to be 0.719.

As for C31G C34G A40U, the yeast fitness is ≤ 0.5.

On to C4U G18C A57C, for which the yeast fitness came to 0.639.

For the variant C22U A70C, the yeast fitness stood at 0.859.

In the case of U3C C27U C33U C61A, the yeast fitness was ≤ 0.5.

With A20C U26G, the yeast fitness was found to be 0.572.

Turning to G23U U32A U53A C55G, the yeast fitness is ≤ 0.5.

In the case of U8G A69U, the yeast fitness stood at 0.575.

For C11U C29U, the yeast fitness is 0.738.

G6A C31U U32C G67C: the yeast fitness turned out to be 0.593.

With U7G C34A, the yeast fitness was found to be 0.757.

Turning to G10A U16A G39C, the yeast fitness is ≤ 0.5.

On to C4A A14C A21G C29A C34U A69U, for which the yeast fitness was ≤ 0.5.

Take C4A A14G C24U U32G A43G A65U: the yeast fitness was ≤ 0.5.

As for A20U U26C C33A C62A A69U, the yeast fitness is ≤ 0.5.

For the variant A21C U35C, the yeast fitness was 0.856.

In the case of U28A A45G A69C, the yeast fitness is ≤ 0.5.

As to C24G U64A C66A, the yeast fitness is ≤ 0.5.

As to G23A A43C U59A, the yeast fitness came out at 0.639.

On to C5G U59G G63C, for which the yeast fitness is ≤ 0.5.

Turning to C11U U28C C29G G67A, the yeast fitness was ≤ 0.5.

With U3A U8C A36U U53G, the yeast fitness was ≤ 0.5.

With G9A A40C, the yeast fitness was determined as 0.881.

Consider C27G A36U U53A, for which the yeast fitness was ≤ 0.5.

In the case of C5G G17A A20C G52A A65U, the yeast fitness was ≤ 0.5.

Regarding U19G U47C C66U, the yeast fitness worked out at 0.786.

Turning to A20C A36G G48A C49U, the yeast fitness is ≤ 0.5.

For the variant A43C G67A, the yeast fitness stood at 0.685.

Turning to A21G U59C, the yeast fitness amounted to 0.883.

Turning to C11A C27G U35A A43U U54C A65G, the yeast fitness was found to be 0.659.

For U19G G58C G67C, the yeast fitness came out at 0.61.

Regarding G25C C27U C61G, the yeast fitness was determined as 0.502.

For the variant A14U G17C C24A C30G C62A A70U, the yeast fitness was ≤ 0.5.

For C5U A14G G50C U53C C55U A57G, the yeast fitness is ≤ 0.5.

For U13C C22U C30U, the yeast fitness is ≤ 0.5.

Turning to A15U A20U C24U A65G A70C, the yeast fitness was ≤ 0.5.

On to C11A C27U C30A A43C C60U, for which the yeast fitness is ≤ 0.5.

As for G25A A43C U59C, the yeast fitness worked out at 0.71.

Take G39A G52A: the yeast fitness is 0.759.

For the variant C34G G38C C66A A70U, the yeast fitness is ≤ 0.5.

As to G6C A42C A43U, the yeast fitness is ≤ 0.5.

In the case of U19G C34A, the yeast fitness came out at 0.87.

As for C27G A45U, the yeast fitness came to 0.656.

As to C5A A20G G41C A65U, the yeast fitness was ≤ 0.5.

In the case of U8G G10C A20G G58A, the yeast fitness was ≤ 0.5.

In the case of C22A U26A, the yeast fitness was 0.949.

Take U19A G38C G56C: the yeast fitness was ≤ 0.5.

Take A15U A21G C24U C33U A40C A43C C49U C61U: the yeast fitness worked out at 0.516.

With U16G U26A C34U G50A A69U, the yeast fitness is 0.551.

For C4G A37U, the yeast fitness came out at 0.681.

On to C4A C31G C62G G68C, for which the yeast fitness was ≤ 0.5.

Take C4U G10A C11G A20G C27G A65G: the yeast fitness was ≤ 0.5.

Consider C22G C34A G58A C66A, for which the yeast fitness is ≤ 0.5.

As for U47C A65G, the yeast fitness was 0.92.

As for C27U G48A A65U, the yeast fitness came to 0.714.

Turning to C24U C49G, the yeast fitness is 0.724.

Regarding C22G G41A A43C G51C C66U G67U, the yeast fitness was ≤ 0.5.

Consider G10C C30U G38A, for which the yeast fitness amounted to 0.531.

Turning to C5G A15U A69U, the yeast fitness turned out to be 0.698.

As to A14G A36U A37G C46A G48A, the yeast fitness is ≤ 0.5.

With G6C C49G, the yeast fitness stood at 0.776.

On to G18A C24U G56A, for which the yeast fitness came to 0.674.

Take U13A G51A G56A: the yeast fitness was 0.628.

Regarding C11G C46U C49A C55U A69U, the yeast fitness was 0.536.

With G12C A20U C33U C66U, the yeast fitness is ≤ 0.5.

As to A14G A43C A45G, the yeast fitness is 0.585.

As to U26G C27A, the yeast fitness stood at 0.647.

As for U8A C24A C30U C31U G48C C66U, the yeast fitness was ≤ 0.5.

Regarding U3C C11U U19A A43U U59A G63A, the yeast fitness was ≤ 0.5.

With G9C A15G C27A C31G G50A, the yeast fitness stood at 0.642.

On to A15C U47G G52C, for which the yeast fitness is ≤ 0.5.

As to U13A U28C U32A, the yeast fitness was determined as 0.698.

As to C4G U7C C22U C27A U59G, the yeast fitness is ≤ 0.5.

On to G12A A43U G58C, for which the yeast fitness is 0.632.

In the case of U8A G23A C30G U59A A70C, the yeast fitness was ≤ 0.5.

In the case of C49G G50C C62U, the yeast fitness is 0.539.

For C4A C5G A57U G68U, the yeast fitness was 0.575.

Take A15G U32A: the yeast fitness is 0.637.

Consider C4A U32C C46A, for which the yeast fitness was 0.697.

Turning to C33U G38U, the yeast fitness was found to be 0.632.

U3C A21U G38C: the yeast fitness stood at 0.668.

Consider U13C C27U, for which the yeast fitness was determined as 0.878.
